Results: ChEMBL document CHEMBL1138229, “Novel cyano- and amidino-substituted derivatives of styryl-2-benzimidazoles and benzimidazo[1,2-a]quinolines. Synthesis, photochemical synthesis, DNA binding, and antitumor evaluation, part 3” (J Med Chem, 2007)

Assays:
[1] = Antiproliferative activity against human […] fibroblast after 72 hrs by MTT assay; assay type: functional
In short: (§1)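 Cells from ATCC grown as monolayers in DMEM with 10% FBS, 2 mM L-glutamine, penicillin/streptomycin, 5% CO2, 37 °C. Seeded on day 0 at 1 × 10^4/mL (2 × 10^4/mL for MCF-7). Five 10-fold dilutions (10^-8 to 10^-4 mol/L) added, then 72 h exposure. MTT read at 570 nm; percent growth vs time-zero and untreated controls. IC50 by linear regression; quadruplicates, three experiments.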

HeLa = assay: Antitumor activity against human HeLa cells after 72 hrs by MTT assay; assay type: functional, cell-based; in short: as §1
SW-620 = assay: Antitumor activity against human SW620 cells after 72 hrs by MTT assay; assay type: functional, cell-based; details: SW-620, 72 h; in short: as §1
MIA PaCa-2 = assay: Antitumor activity against human MiaPaCa2 cells after 72 hrs by MTT assay; assay type: functional, cell-based; details: MIA PaCa-2, 72 h; in short: as §1
MCF7 = assay: Antitumor activity against human MCF7 cells after 72 hrs by MTT assay; assay type: functional, cell-based; details: MCF7, 72 h; in short: as §1
HEp-2 = assay: Antitumor activity against human Hep2 cells after 72 hrs by MTT assay; assay type: functional, cell-based; details: HEp-2, 72 h; in short: as §1
NCI-H460 = assay: Antitumor activity against human H460 cells after 72 hrs by MTT assay; assay type: functional, cell-based; details: NCI-H460, 72 h; in short: as §1
DNA = assay: Binding affinity to calf thymus DNA by thermal melting temperature assay; assay type: nucleic-acid assay; details: Bos taurus
In short: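 ct-DNA (as phosphate concentration) in sodium cacodylate buffer pH 7.0, I = 0.05 mol dm-3. Compound/polynucleotide ratio r = 0.3. Absorbance at 260 nm followed against temperature, ligand absorbance subtracted. Tm taken as transition midpoint by first derivative or tangent method. ΔTm = Tm(complex) − Tm(free DNA), averaged over at least two runs, error ±0.5 °C.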

SMILES | IC50 (HeLa) | IC50 (SW-620) | IC50 (MIA PaCa-2) | IC50 (MCF7) | IC50 (NCI-H460) | ΔTm (DNA) | IC50 [1] | IC50 (HEp-2)
CC(C)NC(=N)c1ccc2nc(/C=C\c3ccccc3Cl)[nH]c2c1 | 19 µM | 29 µM | 28 µM | 35 µM | – | – | > 100 µM | 30 µM
N#Cc1ccc(/C=C/c2nc3ccccc3[nH]2)cc1 | 19 µM | 23 µM | 36 µM | 14 µM | 20 µM | – | – | –
N=C(NN1CCOCC1)c1ccc2ccc3nc4ccccc4n3c2c1 | 7 µM | 1.9 µM | 10 µM | 6.7 µM | – | 3.2 °C | 17.7 µM | 4.7 µM
CC(C)NC(=N)c1ccc2nc(/C=C\c3ccccc3)[nH]c2c1 | 23 µM | 70 µM | 84 µM | 33 µM | – | 1.2 °C | > 100 µM | 81 µM
N=C(N)c1ccc2nc(/C=C\c3ccccc3)[nH]c2c1 | 5.4 µM | 78 µM | > 100 µM | 36 µM | – | -0.5 °C | > 100 µM | ≥ 100 µM
N=C(N)c1ccc2nc(/C=C/c3ccccc3Cl)[nH]c2c1 | 7.5 µM | > 100 µM | > 100 µM | 22 µM | – | – | > 100 µM | 23 µM
N=C(N)c1ccc2nc3ccc4ccccc4n3c2c1 | 5 µM | 17 µM | 13 µM | 9 µM | – | 3.6 °C | 74 µM | 13 µM
CC(C)NC(=N)c1ccc2nc(/C=C/c3ccccc3Cl)[nH]c2c1 | 10 µM | 66 µM | 48 µM | 16 µM | – | – | > 100 µM | 70 µM
N=C(NN1CCOCC1)c1ccc2nc(/C=C\c3ccccc3Cl)[nH]c2c1 | 7 µM | 15 µM | 15 µM | 14 µM | – | – | 21 µM | 9 µM
N=C(N)c1ccc2nc(/C=C\c3ccccc3Cl)[nH]c2c1 | 20 µM | > 100 µM | 85 µM | 38 µM | – | – | > 100 µM | 29 µM
Clc1ccccc1/C=C\c1nc2ccc(C3=NCCN3)cc2[nH]1 | 11 µM | 46 µM | 62 µM | 23 µM | – | – | > 100 µM | ≥ 100 µM
N=C(NN1CCOCC1)c1ccc2nc(/C=C\c3ccccc3)[nH]c2c1 | 13 µM | 22 µM | 47 µM | 25 µM | – | 1.3 °C | 22 µM | 61 µM
c1ccc2c(c1)ccc1nc3ccccc3n12 | 12 µM | 23 µM | 18 µM | 16 µM | – | – | 14 µM | 15 µM
CC(C)NC(=N)c1ccc2nc3ccc4ccccc4n3c2c1 | 4 µM | 3 µM | 3 µM | 4 µM | – | 3.7 °C | 10 µM | 4 µM
CC(C)NC(=N)c1ccc2nc(/C=C/c3ccccc3)[nH]c2c1 | 11 µM | > 100 µM | > 100 µM | 9 µM | – | 1.1 °C | > 100 µM | ≥ 100 µM
N=C(NN1CCOCC1)c1ccc2nc(/C=C/c3ccccc3)[nH]c2c1 | 6 µM | 12 µM | 16 µM | 14 µM | – | 0.1 °C | 20 µM | 13 µM
N=C(N)c1ccc2ccc3nc4ccccc4n3c2c1 | 4.9 µM | 2.9 µM | 4.5 µM | 4 µM | – | 5.2 °C | 6.7 µM | 4 µM
c1ccc2c(c1)nc1ccc3ccc(C4=NCCN4)cc3n12 | 7 µM | 1.4 µM | 5.6 µM | 5.3 µM | – | 3.6 °C | 7.8 µM | 2.4 µM
COc1cc([C@@H]2c3cc4c(cc3[C@@H](O[C@@H]3O[C@@H]5CO[C@@H](C)O[C@H]5[C@H](O)[C@H]3O)[C@H]3COC(=O)[C@H]23)OCO4)cc(OC)c1O [ETOPOSIDE] | 3 µM | 20 µM | 15 µM | 50 µM | – | – | – | –

More lines, main results first:

IC50 (HeLa) | IC50 (SW-620) | IC50 (MIA PaCa-2) | IC50 (MCF7) | IC50 (NCI-H460) | ΔTm (DNA) | SMILES | IC50 [1] | IC50 (HEp-2)
3 µM | 4 µM | 5 µM | 4 µM | – | – | N=C(NN1CCOCC1)c1ccc2nc(/C=C/c3ccccc3Cl)[nH]c2c1 | 7 µM | 10 µM
2 µM | 2.5 µM | 4 µM | 4 µM | 3 µM | – | N#Cc1ccc2nc(/C=C/c3ccccc3)[nH]c2c1 | 14 µM | –
4 µM | 16 µM | 19 µM | 7 µM | – | 1.4 °C | C(=C\c1nc2ccc(C3=NCCN3)cc2[nH]1)/c1ccccc1 | 21 µM | 16 µM
2 µM | 15 µM | > 100 µM | 29 µM | – | 0.7 °C | N=C(N)c1ccc2nc(/C=C/c3ccccc3)[nH]c2c1 | > 100 µM | 11 µM
4 µM | 14 µM | 17 µM | 5 µM | – | – | Clc1ccccc1/C=C/c1nc2ccc(C3=NCCN3)cc2[nH]1 | 42 µM | 16 µM
0.04 µM | 0.02 µM | 0.02 µM | 0.04 µM | – | – | COc1cccc2c1C(=O)c1c(O)c3c(c(O)c1C2=O)C[C@@](O)(C(=O)CO)C[C@@H]3O[C@H]1C[C@H](N)[C@H](O)[C@H](C)O1 [DOXORUBICIN] | – | 0.04 µM
4 µM | 2 µM | 7 µM | 21 µM | 7 µM | – | N#Cc1ccc2c(c1)nc1ccc3ccccc3n12 | 5 µM | –
0.05 µM | 8 µM | 15 µM | 18 µM | 13 µM | – | N#Cc1ccc2nc3ccc4ccccc4n3c2c1 | 14 µM | –
1.7 µM | 1.6 µM | 8.1 µM | 2.2 µM | – | 5 °C | CC(C)NC(=N)c1ccc2ccc3nc4ccccc4n3c2c1 | 2.7 µM | 1.6 µM
